Experimental data reported in ChEMBL document CHEMBL4043131, “New prodrugs of two pyrimidine acyclic nucleoside phosphonates: Synthesis and antiviral activity” (Bioorg Med Chem, 2017).
Calls of active or inactive are those of the source. The calls are words filed in the database; no cut-off is given here.

Columns and labels:
[1] = system: Human alphaherpesvirus 1; assay: Antiviral activity against wild type Herpes simplex virus 1 KOS infected in HEL cells assessed as inhibition of virus-induced cytopathic effect; assay type: functional, cell-based; conditions: Human alphaherpesvirus 1, KOS
[2] = system: Human alphaherpesvirus 2; assay: Antiviral activity against Herpes simplex virus 2 G infected in HEL cells assessed as inhibition of virus-induced cytopathic effect; assay type: functional, cell-based; conditions: Human alphaherpesvirus 2, strain G
Procedure, shortened: (§1)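 Confluent cell monolayers were infected with 100 CCID50 of virus (1 CCID50 = dose infecting 50% of cultures) and incubated with varying compound concentrations. Cytopathicity was scored once complete in untreated infected controls.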

[3] = system: Human alphaherpesvirus 1; assay: Antiviral activity against thymidine kinase-deficient ACV-resistant Herpes simplex virus 1 KOS infected in HEL cells assessed as inhibition of virus-induced cytopathic effect; assay type: functional, cell-based; conditions: Human alphaherpesvirus 1, KOS
[4] = system: Human alphaherpesvirus 3; assay: Antiviral activity against wild type thymidine kinase expressing Varicella-Zoster virus Oka infected in HEL cells assessed as inhibition of virus-induced plaque formation; assay type: functional, cell-based; conditions: Human alphaherpesvirus 3, Oka
Procedure, shortened: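 Confluent HEL cultures were inoculated with 20 PFU of VZV and incubated with varying compound concentrations. Plaques were counted once formation was complete in untreated infected controls.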

[5] = system: Human alphaherpesvirus 3; assay: Antiviral activity against wild type thymidine kinase-deficient Varicella-Zoster virus 07-1 infected in HEL cells assessed as inhibition of virus-induced plaque formation; assay type: functional, cell-based; conditions: Human alphaherpesvirus 3, 07-1, HEL
Procedure, shortened: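 HEL fibroblast monolayers were infected with 20 PFU of VZV and kept with varying compound concentrations. Plaques were counted once formation was complete in untreated infected controls.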

[6] = system: Human betaherpesvirus 5; assay: Antiviral activity against Human cytomegalovirus AD169 infected in HEL cells assessed as inhibition of virus-induced cytopathic effect; assay type: functional, cell-based; conditions: Human betaherpesvirus 5, AD169, HEL; procedure, shortened: as §1
[7] = system: Human betaherpesvirus 5; assay: Antiviral activity against Human cytomegalovirus Davis infected in HEL cells assessed as inhibition of virus-induced cytopathic effect; assay type: functional, cell-based; conditions: Human betaherpesvirus 5, Davis; procedure, shortened: as §1
[8] = system: Vaccinia virus; assay: Antiviral activity against Vaccinia virus Lederle infected in HEL cells assessed as inhibition of virus-induced cytopathic effect; assay type: functional, cell-based; conditions: Orthopoxvirus vaccinia
[9] = system: HEL; assay: Cytotoxicity against HEL cells assessed as reduction in cell growth after 3 days by coulter counter method; assay type: cell-based; conditions: human, hel, 72 h
Procedure, shortened: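 HEL cells were seeded at 5 × 10³ cells/well and grown for 24 h, then given medium containing graded compound concentrations. After 3 days at 37 °C, cells were counted by Coulter counter.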

[10] = system: Vesicular stomatitis virus; assay: Antiviral activity against Vesicular stomatitis virus infected in HEL cells assessed as inhibition of virus-induced cytopathic effect; assay type: functional, cell-based
[11] = system: Coxsackievirus B4; assay: Antiviral activity against Coxsackie virus B4 infected in human HeLA cells assessed as inhibition of virus-induced cytopathic effect; assay type: functional, cell-based; procedure, shortened: as §1
[12] = Antiviral activity against Respiratory syncytial virus A strain long infected in human HeLA cells assessed as inhibition of virus-induced cytopathic effect; assay type: functional, cell-based; procedure, shortened: as §1
[13] = system: Human respirovirus 3; assay: Antiviral activity against Parainfluenza virus 3 infected in African green monkey Vero cells assessed as inhibition of virus-induced cytopathic effect; assay type: functional; procedure, shortened: as §1
[14] = system: Mammalian orthoreovirus 1; assay: Antiviral activity against Reovirus-1 infected in African green monkey Vero cells assessed as inhibition of virus-induced cytopathic effect; assay type: functional; procedure, shortened: as §1
[15] = system: Sindbis virus; assay: Antiviral activity against Sindbis virus infected in African green monkey Vero cells assessed as inhibition of virus-induced cytopathic effect; assay type: functional; procedure, shortened: as §1
[16] = system: Punta Toro virus; assay: Antiviral activity against Punta Toro virus infected in African green monkey Vero cells assessed as inhibition of virus-induced cytopathic effect; assay type: functional; procedure, shortened: as §1
[17] = system: Feline coronavirus; assay: Antiviral activity against Feline coronavirus infected in CRFK cells assessed as inhibition of virus-induced cytopathic effect; assay type: functional, cell-based
[18] = Selectivity index, ratio of CC50 for HEL cells to EC50 for Human cytomegalovirus AD169 infected in HEL cells; assay type: toxicity, cell-based; conditions: read-out: Ratio CC50/EC50
[19] = Selectivity index, ratio of CC50 for HEL cells to EC50 for wild type Herpes simplex virus 1 KOS infected in HEL cells; assay type: toxicity, cell-based; conditions: human, read-out: Ratio CC50/EC50
Procedure, shortened: (§2)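 EC50 is the concentration halving cytopathicity in HEL cells infected with 100 CCID50 HSV. […] Cells were counted by Coulter counter, and CC50 was read from plots of cell number (% of untreated) versus concentration. SI = CC50/EC50.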

[20] = Selectivity index, ratio of CC50 for HEL cells to EC50 for Herpes simplex virus 2 G infected in HEL cells; assay type: toxicity, cell-based; conditions: human, read-out: Ratio CC50/EC50; procedure, shortened: as §2
[21] = Selectivity index, ratio of CC50 for HEL cells to EC50 for thymidine kinase-deficient ACV-resistant Herpes simplex virus 1 KOS infected in HEL cells; assay type: toxicity, cell-based; conditions: human, read-out: Ratio CC50/EC50; procedure, shortened: as §2
[22] = Selectivity index, ratio of CC50 for HEL cells to EC50 for wild type thymidine kinase expressing Varicella-Zoster virus Oka infected in HEL cells; assay type: toxicity, cell-based; conditions: human, read-out: Ratio CC50/EC50
[23] = Selectivity index, ratio of CC50 for HEL cells to EC50 for wild type thymidine kinase-deficient Varicella-Zoster virus 07-1 infected in HEL cells; assay type: toxicity, cell-based; conditions: human, read-out: Ratio CC50/EC50
[24] = Selectivity index, ratio of CC50 for HEL cells to EC50 for Human cytomegalovirus Davis infected in HEL cells; assay type: toxicity, cell-based; conditions: read-out: Ratio CC50/EC50
[25] = system: Influenza A virus; assay: Antiviral activity against Influenza A virus (H1N1) infected in HEL cells assessed as inhibition of virus-induced cytopathic effect; assay type: functional, cell-based
[26] = system: Influenza A virus H3N2; assay: Antiviral activity against Influenza A virus H3N2 infected in HEL cells assessed as inhibition of virus-induced cytopathic effect; assay type: functional, cell-based
[27] = system: Influenza B virus; assay: Antiviral activity against influenza B virus infected in HEL cells assessed as inhibition of virus-induced cytopathic effect; assay type: functional, cell-based

SMILES	EC50 [1] [µM]	EC50 [2] [µM]	EC50 [3] [µM]	EC50 [4] [µM]	EC50 [5] [µM]	EC50 [6] [µM]	EC50 [7] [µM]	EC50 [8] [µM]	CC50 [9] [µM]	Activity [10]	Activity [11]	Activity [12]	Activity [13]	Activity [14]	Activity [15]	Activity [16]	Activity [17]	Activity [25]	Activity [26]	Activity [27]	further results
CCCCCCCCCCCCCCCCCCOCCOP(=O)(O)COCCn1cnc(N)nc1=O	0.35	0.15	0.2	0.32	0.79	1.12	0.24	> 100	79.2	inactive	inactive	inactive	inactive	inactive	inactive	inactive	inactive	inactive	inactive	inactive	selectivity ratio [18]: 71 to 330; selectivity ratio [19]: 226 to 528; selectivity ratio [20]: 226 to 528; selectivity ratio [21]: 226 to 528; selectivity ratio [22]: 100 to 248; selectivity ratio [23]: 100 to 248; selectivity ratio [24]: 71 to 330
CCCCCCCCCCCCCCCCNC(=O)[C@@H](N)Cc1ccc(OP(=O)(COCCn2cnc(N)nc2=O)Oc2ccc(C[C@H](N)C(=O)NCCCCCCCCCCCCCCCC)cc2)cc1	0.6	0.4	0.4	0.58	0.29	2.16	0.48	> 100	–	inactive	inactive	inactive	inactive	inactive	inactive	inactive	inactive	inactive	inactive	inactive	selectivity ratio [18]: 13 to 56; selectivity ratio [19]: 45 to 68; selectivity ratio [20]: 45 to 68; selectivity ratio [21]: 45 to 68; selectivity ratio [22]: 47 to 93; selectivity ratio [23]: 47 to 93; selectivity ratio [24]: 13 to 56
CC(C)(C)C(=O)OCOP(=O)(COCCn1cnc(N)nc1=O)OCOC(=O)C(C)(C)C	0.84	1.26	0.73	0.65	1.32	3.24	0.97	152	46	inactive	inactive	inactive	inactive	inactive	inactive	inactive	inactive	inactive	inactive	inactive	selectivity ratio [18]: 14 to 47; selectivity ratio [19]: 37 to 63; selectivity ratio [20]: 37 to 63; selectivity ratio [21]: 37 to 63; selectivity ratio [22]: 35 to 71; selectivity ratio [23]: 35 to 71; selectivity ratio [24]: 14 to 47
Nc1cc(OCCOCP(=O)(O)O)nc(N)n1	45	20	54	2.07	4.72	> 100	> 100	> 100	90.3	inactive	inactive	inactive	inactive	inactive	inactive	inactive	inactive	inactive	inactive	inactive	selectivity ratio [19]: 1.72 to 4.5; selectivity ratio [20]: 1.72 to 4.5; selectivity ratio [21]: 1.72 to 4.5; selectivity ratio [22]: 19 to 44; selectivity ratio [23]: 19 to 44
CCOC(=O)[C@H](C)NP(=O)(COCCOc1cc(N)nc(N)n1)N[C@@H](C)C(=O)OCC	3.9	3.46	6.3	0.56	1.69	28.4	17	157	25.9	inactive	inactive	inactive	inactive	inactive	inactive	inactive	inactive	inactive	inactive	inactive	selectivity ratio [18]: ≤ 1; selectivity ratio [19]: 4 to 15; selectivity ratio [20]: 4 to 15; selectivity ratio [21]: 4 to 15; selectivity ratio [22]: 15 to 52; selectivity ratio [23]: 15 to 52; selectivity ratio [24]: ≤ 1
CC(C)(C)C(=O)OCOP(=O)(O)COCCn1cnc(N)nc1=O	142	142	131	40.7	128	123	116	> 275	> 275	inactive	inactive	inactive	inactive	inactive	inactive	inactive	inactive	inactive	inactive	inactive	–
